Reference: ChEMBL document CHEMBL3044755, “5-Methyl-1,2,3-thiadiazoles synthesized via ugi reaction and their fungicidal and antiviral activities” (J Agric Food Chem, 2010)

How the values were obtained:
Rhizoctonia solani = experiment: Fungicidal activity against Rhizoctonia solani at 50 ug/ml by growth inhibition method; format: functional; conditions: read-out: GI
Procedure, shortened: (§1)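 Mycelial growth inhibition on potato dextrose agar. The panel covered Alternaria solani, Botrytis cinerea, Cercospora arachidicola, C. beticola, Colletotrichum lagenarium, Fusarium oxysporum, Gibberella zeae, Puccinia triticina, Phytophthora infestans, Physalospora piricola, Pellicularia sasakii and Rhizoctonia solani.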

Puccinia triticina = experiment: Fungicidal activity against Puccinia triticina at 50 ug/ml by growth inhibition method; format: functional; conditions: read-out: GI; procedure, shortened: as §1
Thanatephorus cucumeris = experiment: Fungicidal activity against Thanatephorus cucumeris at 50 ug/ml by growth inhibition method; format: functional; conditions: read-out: GI; procedure, shortened: as §1
[1] = test system: Botryosphaeria berengeriana; experiment: Fungicidal activity against Botryosphaeria berengeriana at 50 ug/ml by growth inhibition method; format: functional; conditions: read-out: GI; procedure, shortened: as §1
Phytophthora infestans = experiment: Fungicidal activity against Phytophthora infestans at 50 ug/ml by growth inhibition method; format: functional; conditions: read-out: GI; procedure, shortened: as §1
Fusarium graminearum = experiment: Fungicidal activity against Fusarium graminearum at 50 ug/ml by growth inhibition method; format: functional; conditions: read-out: GI; procedure, shortened: as §1
Colletotrichum lagenaria = experiment: Fungicidal activity against Colletotrichum lagenaria at 50 ug/ml by growth inhibition method; format: functional; conditions: read-out: GI; procedure, shortened: as §1
Cercospora beticola = experiment: Fungicidal activity against Cercospora beticola at 50 ug/ml by growth inhibition method; format: functional; conditions: read-out: GI; procedure, shortened: as §1
Mycosphaerella arachidis = experiment: Fungicidal activity against Mycosphaerella arachidis at 50 ug/ml by growth inhibition method; format: functional; conditions: read-out: GI; procedure, shortened: as §1
Alternaria solani = experiment: Fungicidal activity against Alternaria solani at 50 ug/ml by growth inhibition method; format: functional; conditions: read-out: GI; procedure, shortened: as §1
Nicotiana tabacum [2] = experiment: Induction of systemic acquired resistance activity in TMV infected-Nicotiana tabacum (tobacco) leaves at 50 ug/ml; format: functional
Procedure, shortened: (§2)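 Tobacco/TMV system used for systemic acquired resistance induction. Inhibition ratio calculated from mean lesion numbers on inoculated leaves relative to corresponding control. Tiadinil and ribavirin run as controls.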

Nicotiana tabacum [3] = experiment: Phytotoxicity against Nicotiana tabacum (tobacco) plant; format: organism-based; conditions: in vivo
Nicotiana tabacum [4] = experiment: Induction of systemic acquired resistance activity in TMV infected-Nicotiana tabacum (tobacco) leaves at 100 ug/ml; format: functional; procedure, shortened: as §2
Tobacco mosaic virus [5] = experiment: In vivo antiviral activity against Tobacco mosaic virus (TMV) infected tobacco leaves assessed as inactivation effect at 100 ug/ml co-treated with virus for 30 min before inoculation onto leaves measured at 2-3 days after viral challenge; format: functional
Procedure, shortened: (§3)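 TMV (5.88 10-2 μg/mL) mixed with equal volume of compound solution for 30 min, then rubbed onto upper three leaves of six-leaf tobacco; solvent on lower three leaves as control. Lesions counted 2-3 days later, three repetitions. Inhibition (%) = (CK − A)/CK × 100 from mean lesion counts.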

Tobacco mosaic virus [6] = experiment: In vivo antiviral activity against Tobacco mosaic virus (TMV) infected tobacco leaves assessed as inactivation effect at 500 ug/ml co-treated with virus for 30 min before inoculation onto leaves measured at 2-3 days after viral challenge; format: functional; procedure, shortened: as §3
Tobacco mosaic virus [7] = experiment: In vivo antiviral activity against Tobacco mosaic virus (TMV) infected tobacco leaves assessed as curative effect at 100 ug/ml treated after viral inoculation measured at 2-3 days after viral challenge; format: functional
Procedure, shortened: (§4)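 Curative test: whole six-leaf tobacco leaves rubbed with TMV (5.88 10-2 μg/mL), dried in greenhouse, then compound smeared on upper three leaves and solvent on lower three as control. Local lesions scored 2-3 days after inoculation, three repetitions. Inhibition (%) = (CK − A)/CK × 100 on mean lesion numbers.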

Tobacco mosaic virus [8] = experiment: In vivo antiviral activity against Tobacco mosaic virus (TMV) infected tobacco leaves assessed as curative effect at 500 ug/ml treated after viral inoculation measured at 2-3 days after viral challenge; format: functional; procedure, shortened: as §4
Tobacco mosaic virus [9] = experiment: In vivo antiviral activity against Tobacco mosaic virus (TMV) infected tobacco leaves assessed as protective effect at 100 ug/ml treated 12 hr before viral inoculation measured at 2-3 days after viral challenge; format: functional
Procedure, shortened: (§5)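 Six-leaf tobacco; compound solution smeared over whole leaves, dried in greenhouse, then after 12 h TMV (5.88 10-2 μg/mL) rubbed onto upper three leaves, with solvent on lower three leaves as control. Local lesions counted 2-3 days post-inoculation, three repetitions. Inhibition (%) = (CK − A)/CK × 100 from mean lesion numbers.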

Tobacco mosaic virus [10] = experiment: In vivo antiviral activity against Tobacco mosaic virus (TMV) infected tobacco leaves assessed as protective effect at 500 ug/ml treated 12 hr before viral inoculation measured at 2-3 days after viral challenge; format: functional; procedure, shortened: as §5
Tobacco mosaic virus [11] = experiment: In vitro antiviral activity against Tobacco mosaic virus (TMV) infected tobacco leaves at 100 ug/ml; format: functional
Tobacco mosaic virus [12] = experiment: In vitro antiviral activity against Tobacco mosaic virus (TMV) infected tobacco leaves at 500 ug/ml; format: functional
Fusarium oxysporum = experiment: Fungicidal activity against Fusarium oxysporum at 50 ug/ml by growth inhibition method; format: functional; conditions: read-out: GI; procedure, shortened: as §1
Botrytis cinerea = experiment: Fungicidal activity against Botryotinia fuckeliana at 50 ug/ml by growth inhibition method; format: functional; conditions: read-out: GI; procedure, shortened: as §1
Tobacco mosaic virus [13] = experiment: In vitro antiviral activity against Tobacco mosaic virus (TMV) infected tobacco leaves at 200 ug/ml; format: functional

Row | SMILES | inhibition of growth at 50 µg/mL (Thanatephorus cucumeris) [%] | inhibition of growth at 50 µg/mL [1] [%] | inhibition of growth at 50 µg/mL (Phytophthora infestans) [%] | inhibition of growth at 50 µg/mL (Fusarium graminearum) [%] | inhibition of growth at 50 µg/mL (Colletotrichum lagenaria) [%] | inhibition of growth at 50 µg/mL (Cercospora beticola) [%] | inhibition of growth at 50 µg/mL (Mycosphaerella arachidis) [%] | inhibition of growth at 50 µg/mL (Alternaria solani) [%] | Activity (Nicotiana tabacum [2]) [%] | Activity (Nicotiana tabacum [3]) | Activity (Nicotiana tabacum [4]) [%] | Activity (Tobacco mosaic virus [5]) [%] | Activity (Tobacco mosaic virus [6]) [%] | Activity (Tobacco mosaic virus [9]) [%] | Activity (Tobacco mosaic virus [10]) [%] | inhibition at 500 µg/mL (Tobacco mosaic virus [12]) [%] | inhibition of growth at 50 µg/mL (Fusarium oxysporum) [%] | inhibition of growth at 50 µg/mL (Botrytis cinerea) [%] | inhibition at 200 µg/mL (Tobacco mosaic virus [13]) [%] | further results
1 | Cc1cccc(C(C(=O)NC2CCCCC2)N(C(=O)c2nnsc2C)c2ccc(C)c(F)c2)c1 (stereo not drawn) | 0 | 0 | 1 | 36 | 0 | 25 | 0 | 6 | 40 | Non-toxic | 54 | 38 | 69 | 10 | 8 | 29 |  |  |  | inhibition of growth at 50 µg/mL (Rhizoctonia solani): 37%; inhibition of growth at 50 µg/mL (Puccinia triticina): 0%; Activity (Tobacco mosaic virus [7]): 29%; Activity (Tobacco mosaic virus [8]): 38%; inhibition at 100 µg/mL (Tobacco mosaic virus [11]): 44%
2 | Cc1ccc(N(C(=O)c2nnsc2C)C(C(=O)NC2CCCCC2)c2cccc(O)c2)cc1F (stereo not drawn) | 0 | 0 | 6 | 14 | 0 | 25 | 0 | 0 | 32 | Non-toxic | 76 | 44 | 67 | 43 | 44 | 48 |  |  |  | inhibition of growth at 50 µg/mL (Rhizoctonia solani): 30%; inhibition of growth at 50 µg/mL (Puccinia triticina): 0%; Activity (Tobacco mosaic virus [7]): 23%; Activity (Tobacco mosaic virus [8]): 57%; inhibition at 100 µg/mL (Tobacco mosaic virus [11]): 25%
3 | Cc1ccc(N(C(=O)c2nnsc2C)C(C(=O)NC(C)C)c2ccccc2C(F)(F)F)cc1Cl (stereo not drawn) | 57 | 43 | 13 | 24 | 17 | 23 | 18 | 36 |  |  |  |  |  |  |  | 16 | 10 | 70 | 29 | 
4 | Cc1ccc(C(C(=O)NC(C)C)N(C(=O)c2nnsc2C)c2ccc(C)c(Cl)c2)cc1 (stereo not drawn) | 60 | 37 | 0 | 0 | 11 | 9 | 33 | 34 |  |  |  |  |  |  |  | 21 | 19 | 79 | 11 | 
5 | Cc1ccc(N(C(=O)c2nnsc2C)C(C(=O)NC(C)C)c2ccc(O)cc2)cc1Cl (stereo not drawn) | 65 | 36 | 23 | 20 | 10 | 17 | 17 | 37 | 23 | Non-toxic | 41 | 50 | 64 | 8 | 36 | 4 | 23 | 76 | 0 | 
6 | Cc1ccc(N(C(=O)c2nnsc2C)C(C(=O)NC(C)C)c2ccc([N+](=O)[O-])cc2)cc1Cl (stereo not drawn) | 60 | 33 | 21 | 4 | 4 | 9 | 17 | 39 |  |  |  |  |  |  |  | 19 | 23 | 79 | 14 | 
7 | Cc1ccc(N(C(=O)c2nnsc2C)C(C(=O)NC(C)C)c2ccc(Cl)cc2)cc1Cl (stereo not drawn) | 60 | 47 | 19 | 4 | 7 | 9 | 21 | 37 |  |  |  |  |  |  |  | 32 | 26 | 76 | 25 | 
8 | Cc1ccc(N(C(=O)c2nnsc2C)C(C(=O)NC(C)C)c2cccc(Cl)c2)cc1Cl (stereo not drawn) | 62 | 40 | 14 | 4 | 14 | 9 | 8 | 37 |  |  |  |  |  |  |  | 9 | 26 | 76 | 6 | 
9 | Cc1ccc(N(C(=O)c2nnsc2C)C(C(=O)NC(C)C)c2ccccc2Cl)cc1Cl (stereo not drawn) | 72 | 27 | 23 | 23 | 13 | 25 | 21 | 49 |  |  |  |  |  |  |  | 8 | 23 | 76 | 3 | 
10 | Cc1ccc(N(C(=O)c2nnsc2C)C(C(=O)NC(C)C)c2ccc(F)cc2)cc1Cl (stereo not drawn) | 63 | 36 | 5 | 27 | 17 | 25 | 13 | 42 |  |  |  |  |  |  |  | 19 | 14 | 70 | 14 | 
11 | Cc1ccc(N(C(=O)c2nnsc2C)C(C(=O)NC(C)C)c2ccc(C(F)(F)F)cc2)cc1Cl (stereo not drawn) | 56 | 11 | 0 | 67 | 7 | 17 | 25 | 35 |  |  |  |  |  |  |  | 34 | 12 | 70 | 32 | 
12 | Cc1ccc(N(C(=O)c2nnsc2C)C(C(=O)NC(C)C)c2cccc(C(F)(F)F)c2)cc1Cl (stereo not drawn) | 26 | 44 | 0 | 50 | 17 | 25 | 13 | 37 |  |  |  |  |  |  |  | 41 | 14 | 76 | 17 | 
13 | NC(=O)c1ncn([C@@H]2O[C@H](CO)[C@@H](O)[C@H]2O)n1 [RIBAVIRIN] |  |  |  |  |  |  |  |  | 31 | Non-toxic | 28 | 46 | 59 | 30 | 59 | 32 |  |  |  | inhibition at 100 µg/mL (Tobacco mosaic virus [11]): 20%
